In PMC5873441 (Diabetes, Obesity & Metabolism, 2018):
Read-outs that look alike come from different tables or passages of the source.

What was measured:
[1] = format: in vivo, human
Summary of the method: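 Adults with normal hepatic function or mild, moderate or severe impairment (Child–Pugh), matched for age, sex and weight, each got one 0.5 mg s.c. thigh injection by pen. Plasma was sampled from pre-dose to 840 h and stored at −20°C. Proteins were precipitated, then LC‐MS/MS (0.729–60.8 nmol/L, analogue internal standard). AUC by non-compartmental methods; CL/F = dose/AUC0‐∞. Group ratios vs normal, with 90% CI.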

plasma protein (albumin) = format: in vitro ADME, human; conditions: surface plasmon resonance, in vitro on blood samples taken prior to dosing; across all hepatic function groups
[2] = Safety and tolerability of a single 0.5 mg dose; format: in vivo, human; conditions: single s.c. 0.5 mg
Summary of the method: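 After one 0.5 mg s.c. thigh dose, participants stayed in-house ≥5 days, then had visits on days 7, 8, 15, 22 and 29 and follow-up on day 36. Monitoring covered adverse events, hypoglycaemic episodes, haematology, biochemistry (amylase, lipase), coagulation, calcitonin, urinalysis, vital signs, physical examination, ECG and fasting plasma glucose.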

[3] = cited from earlier work
[4] = human, single s.c. 0.5 mg, mild hepatic impairment, n = 8

AUC0‐last, ER (90% CI) vs no impairment ([1]; estimated ratio mild impairment/no impairment): 0.96 (0.76, 1.20) | Cmax, ER (90% CI) vs no impairment ([1]; estimated ratio mild impairment/normal function): 0.99 (0.80, 1.23) | AUC0‐∞, ER (90% CI) vs no impairment ([1]; estimated ratio mild impairment/normal function, single s.c. 0.5 mg): 0.95 (0.77, 1.16) | AUC0‐last, ER (90% CI) vs no impairment ([1]; estimated ratio moderate impairment/no impairment): 1.03 (0.92, 1.15) | Cmax, ER (90% CI) vs no impairment ([1]; estimated ratio moderate impairment/normal function): 1.02 (0.88, 1.18) | AUC0‐∞, ER (90% CI) vs no impairment ([1]; estimated ratio moderate impairment/normal function, single s.c. 0.5 mg): 1.02 (0.93, 1.12) | AUC0‐last, ER (90% CI) vs no impairment ([1]; estimated ratio severe impairment/no impairment): 0.93 (0.77, 1.13) | Cmax, ER (90% CI) vs no impairment ([1]; estimated ratio severe impairment/normal function): 1.15 (0.89, 1.48) | AUC0‐∞, ER (90% CI) vs no impairment ([1]; estimated ratio severe impairment/normal function, single s.c. 0.5 mg): 0.97 (0.84, 1.12) | AUC0‐last, estimated mean ([1]; human, single s.c. 0.5 mg, plasma LC-MS/MS, no hepatic impairment, n = 18): 2731 nmol^×h/L | AUC0‐last, estimated mean [1, 4]: 2621 nmol^×h/L | Tmax, median [1, 4]: 65.9 h | AUC0‐last, estimated mean ([1]; human, single s.c. 0.5 mg, moderate hepatic impairment, n = 10): 2807 nmol^×h/L | AUC0‐last, estimated mean ([1]; human, single s.c. 0.5 mg, severe hepatic impairment, n = 7): 2539 nmol^×h/L | CL/F, geometric mean (CV) ([1]; total apparent clearance, CV in %, severe hepatic impairment, n = 7): 0.043 (10.0) L/h | median fraction of unbound semaglutide (plasma protein (albumin)): < 1%
Compound: CC[C@H](C)[C@H](NC(=O)[C@H](Cc1ccccc1)NC(=O)[C@H](CCC(=O)O)NC(=O)[C@H](CCCCNC(=O)COCCOCCNC(=O)COCCOCCNC(=O)CC[C@H](NC(=O)CCCCCCCCCCCCCCCCC(=O)O)C(=O)O)NC(=O)[C@H](C)NC(=O)[C@H](C)NC(=O)[C@H](CCC(N)=O)NC(=O)CNC(=O)[C@H](CCC(=O)O)NC(=O)[C@H](CC(C)C)NC(=O)[C@H](Cc1ccc(O)cc1)NC(=O)[C@H](CO)NC(=O)[C@H](CO)NC(=O)[C@@H](NC(=O)[C@H](CC(=O)O)NC(=O)[C@H](CO)NC(=O)[C@@H](NC(=O)[C@H](Cc1ccccc1)NC(=O)[C@@H](NC(=O)CNC(=O)[C@H](CCC(=O)O)NC(=O)C(C)(C)NC(=O)[C@@H](N)Cc1cnc[nH]1)[C@@H](C)O)[C@@H](C)O)C(C)C)C(=O)N[C@@H](C)C(=O)N[C@@H](Cc1c[nH]c2ccccc12)C(=O)N[C@@H](CC(C)C)C(=O)N[C@H](C(=O)N[C@@H](CCCNC(=N)N)C(=O)NCC(=O)N[C@@H](CCCNC(=N)N)C(=O)NCC(=O)O)C(C)C [semaglutide]
serious adverse events or events leading to participant withdrawal ([2]; all groups): No serious adverse events | severe hypoglycaemic episodes ([2]; all groups): No severe hypoglycaemic episodes | changes in vital signs, clinical laboratory assessments, physical examination or ECG ([2]; normal or impaired hepatic function): No clinically relevant changes | exposure in people with renal impairment vs normal renal function ([3]; after adjusting for specific baseline characteristics): comparable | administered dose excreted in urine as intact semaglutide ([3]; human, radioactive‐labelled compound): 3.1%
